Tests used:
A549 NFκB-luc cell line = experiment: Cytotoxicity in A549/NFκB-luc reporter cell line; type: cell-based; settings: 6 hours treatment
Summary of the method: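 A549 cells stably carrying an NFκB-driven luciferase reporter, kept in DMEM with 10% FBS, penicillin/streptomycin and 100 μg/mL hygromycin B. Plated at 5 x 10^4 cells/well and allowed to adhere. Given 100 ng/ml TNF-α plus test compound (serial dilutions 0.00013–5 μg/mL) or vehicle for 6 h. Detergent-lysed; lysate equilibrated 30 min with ethidium bromide; fluorescence read at ex 340/em 590 nm.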

[1] = tested on: phosphorylated (active) NFκB p65 (pS529); experiment: Intracellular staining, phosphorylated NFκB p65; type: cell-based, human; settings: AsPC-1; 2.4 μg/mL; 6 hours; flow cytometry; vs vehicle control; average of 3 experiments; student's T test
Summary of the method: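 AsPC-1 cells were treated 6 h with 2.4 μg/mL test compound or vehicle control. After trypsinization, 4% paraformaldehyde fixation and ice-cold ethanol permeabilization, cells were stained directly 1 h RT with PE-conjugated mouse anti-NFκB p65 (pS529) or mouse IgG isotype; no secondary. Gates were set against the isotype. Flow cytometry, 20,000 events; Student's t test vs vehicle, mean of 3 experiments.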

BxPC-3 = experiment: TUNEL, BxPC-3; type: cell-based, human; settings: 2.4 μg/mL, 24 hours (method), flow cytometry, average of 3 experiments
Summary of the method: (§1)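 Cells (BxPC-3 and PANC-1 in complete RPMI with 10% FBS; MIA PaCa-2 in DMEM with 5% horse serum plus 10% FBS) were seeded at 500,000 per 6-well well and adhered overnight. They received 2.4 μg/mL test compound or vehicle for 24 h, then were trypsinized, fixed (4% paraformaldehyde) and ethanol-permeabilized. TdT/fluorescein-12-dUTP labelling ran 60 min at 37°C, stopped with 20mM EDTA. Flow cytometry, 20,000 events; Student's t test vs vehicle.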

PANC-1 = experiment: TUNEL, PANC-1; type: cell-based, human; settings: 2.4 μg/mL, 24 hours (method), flow cytometry, average of 3 experiments
Summary of the method: as §1

MIA PaCa2 = experiment: TUNEL, MIA PaCa-2; type: cell-based, human; settings: 2.4 μg/mL, 24 hours (method), flow cytometry, average of 3 experiments
Summary of the method: as §1

MIA PaCa-2 = experiment: Markers of apoptosis; type: cell-based, human; settings: 2.4 μg/mL, with the assays used
Summary of the method: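 Caspase-3/7 luminescence. MIA PaCa-2 cells in DMEM with 5% horse serum and 10% FBS. 10,000 cells/well, adhered overnight, then given 2.4 μg/mL test compound or vehicle for 1, 3, 6 or 24 h. Equal volume of pro-luminescent DEVD substrate added, 30–60 min at RT with shaking, luminescence read. Expressed as fold over vehicle; Student's t test.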

IKKα = experiment: Intracellular staining, IKKα in AsPC-1; type: cell-based, human; settings: 2.4 μM, 6 hours, flow cytometry, average of 3 experiments, vs vehicle
TNFAIP3 = experiment: Intracellular staining, TNFAIP3 in AsPC-1; type: cell-based, human; settings: 2.4 μM, 6 hours, flow cytometry, average of 3 experiments, vs vehicle
TLR-1 = experiment: Intracellular staining, TLR-1 in AsPC-1; type: cell-based, human; settings: 2.4 μM, 6 hours, flow cytometry, average of 3 experiments, vs vehicle
TLR-3 = experiment: Intracellular staining, TLR-3 in AsPC-1; type: cell-based, human; settings: 2.4 μM, 6 hours, flow cytometry, average of 3 experiments, vs vehicle
IRAK = experiment: Intracellular staining, IRAK in AsPC-1; type: cell-based, human; settings: 2.4 μM, 6 hours, flow cytometry, average of 3 experiments, vs vehicle
phosphorylated Elk = experiment: Intracellular staining, phosphorylated Elk in AsPC-1; type: cell-based, human; settings: 2.4 μM, 6 hours, flow cytometry, average of 3 experiments, vs vehicle
[2] = tested on: TNF-related apoptosis-inducing ligand (TRAIL); experiment: Intracellular staining, TRAIL in AsPC-1; type: cell-based, human; settings: 2.4 μM, 6 hours, flow cytometry, average of 3 experiments, vs vehicle
IL-8 = IL-8 ELISA, AsPC-1; type: cell-based, human; settings: 2.4 μg/mL, 6 hours, compared to controls, significant, average of 3 experiments
[3] = tested on: phosphorylated Fos Ser 32; experiment: Intracellular staining, phosphorylated Fos in AsPC-1; type: cell-based, human; settings: 2.4 μM, 6 hours, flow cytometry, average of 3 experiments, vs vehicle
phosphorylated Jun Ser73 = experiment: Intracellular staining, phosphorylated Jun in AsPC-1; type: cell-based, human; settings: 2.4 μM, 6 hours, flow cytometry, average of 3 experiments, vs vehicle
[4] = tested on: phosphorylated GSK3β Ser9; experiment: Intracellular staining, phosphorylated GSK3β in AsPC-1; type: cell-based, human; settings: 2.4 μM, 6 hours, flow cytometry, average of 3 experiments, not statistically significant (student's T test)
Summary of the method: (§2)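 AsPC-1 cells (complete RPMI, 10% FBS, 37°C, 5% CO2) were exposed 6 h to test compound or vehicle control. They were trypsinized, fixed in 4% paraformaldehyde and permeabilized with ice-cold ethanol. Unconjugated primary antibody to the phospho-epitope (or rabbit IgG isotype) was applied 1 h RT, then PE-conjugated secondary 30 min RT. Flow cytometry, 20,000 events; Student's t test vs vehicle on the mean of 3 experiments.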

[5] = tested on: phosphorylated Akt Ser 473; experiment: Intracellular staining, phosphorylated AKT in AsPC-1; type: cell-based, human; settings: 2.4 μM, 6 hours, flow cytometry, average of 3 experiments, not statistically significant (student's T test)
Summary of the method: as §2

[6] = tested on: phosphorylated cyclin D1 Thr 286; experiment: Intracellular staining, phosphorylated cyclin D1 in AsPC-1; type: cell-based, human; settings: 2.4 μM, 6 hours, flow cytometry, average of 3 experiments, not statistically significant (student's T test)
Summary of the method: as §2

HUVEC cells = experiment: Endothelial tube formation assay; type: cell-based; settings: single experiment, preliminary, data not shown

COc1ccc(/C=C/CCCC[C@H](C)[C@H](O)[C@@H](O)[C@H]2NC(=O)CC3(O)NC(=O)CC3NC(=O)C[C@@H](O)CNC(=O)CN(C)C(=O)[C@@H](Cc3c(C(=O)O)[nH]c4ccccc34)NC(=O)CNC(=O)[C@H]2O)cc1 (some centres unmarked) [microsclerodermin A]
Cytotoxicity in reporter cell line (in words) (A549 NFκB-luc cell line): little or no cytotoxicity
Levels of phosphorylated (active) NFκB p65 (pS529) [1]: significantly reduced
Apoptosis (TUNEL DNA fragmentation) (BxPC-3): induced statistically significant apoptosis
Apoptosis (TUNEL DNA fragmentation) (PANC-1): induced statistically significant apoptosis
DNA fragmentation (TUNEL) (MIA PaCa2): not detected
Markers of apoptosis (MIA PaCa-2): no markers of apoptosis were seen
Change in protein level, IKKα (IKKα): no changes at the protein level
Change in protein level, TNFAIP3 (TNFAIP3): no changes at the protein level
Change in expression, TLR-1 (TLR-1): No significant changes
Change in expression, TLR-3 (TLR-3): No significant changes
Change in expression, IRAK (IRAK): No significant changes
Change in expression, phosphorylated Elk (phosphorylated Elk): No significant changes
Change in expression, TRAIL [2]: No significant changes
Increase in IL-8 production (IL-8): about 2.5 fold
Level of phosphorylated Fos [3]: statistically significantly upregulated
Level of phosphorylated Jun (phosphorylated Jun Ser73): statistically significantly upregulated
Level of phosphorylated (inactive) GSK3β [4]: increased
Level of phosphorylated AKT [5]: increased
Level of phosphorylated cyclin D1 [6]: increased
Endothelial tube formation (HUVEC cells): decreased tube formation
